Data reported in ChEMBL document CHEMBL1782042, “Efficient microwave-assisted synthesis and antitumor activity of novel 4,4'-methylenebis[2-(3-aryl-4,5-dihydro-1H-pyrazol-5-yl)phenols]” (Eur J Med Chem, 2011).

How the values were obtained:
[1] = test system: K562; test: Anticancer activity against human K562 cells after 48 hrs by sulforhodamine B assay; assay type: functional; conditions: K562, 48 h
Procedure, shortened: (§1)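 NCI 60-cell-line in vitro screen, second stage: five concentration levels (100, 10, 1.0, 0.1 and 0.01 μM) with 48 h continuous drug exposure. Cell growth was estimated by sulforhodamine B protein staining. GI50 is the drug concentration that gives a 50% reduction in net protein increase relative to control cells over the incubation.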

[2] = test system: SNB-19; test: Anticancer activity against human SNB19 cells after 48 hrs by sulforhodamine B assay; assay type: functional; conditions: SNB-19, 48 h; procedure, shortened: as §1
[3] = test system: HT-29; test: Cytotoxicity against human HT-29 cells; assay type: cell-based
Procedure, shortened: (§2)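 NCI 60 human tumour cell line screen, second stage at five concentrations (100, 10, 1.0, 0.1 and 0.01 μM). Continuous drug exposure for 48 h, with cell growth estimated by sulforhodamine B protein staining. GI50 is the drug concentration giving a 50% reduction in net protein increase relative to control cells over the incubation.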

[4] = test system: TK-10; test: Anticancer activity against human TK10 cells after 48 hrs by sulforhodamine B assay; assay type: functional; conditions: TK-10, 48 h
Procedure, shortened: (§3)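 NCI 60-cell-line screen, second stage. Five concentration levels (100, 10, 1.0, 0.1 and 0.01 μM), 48 h continuous drug exposure. Cell growth was estimated by sulforhodamine B protein staining. GI50 is the concentration giving a 50% reduction in net protein increase relative to control cells over the drug incubation. Compounds entered this stage after an earlier single-dose screen.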

[5] = test system: UO-31; test: Cytotoxicity against human UO31 cells; assay type: cell-based
Procedure, shortened: (§4)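 NCI 60 human tumour cell line screen; five concentration levels (100, 10, 1.0, 0.1 and 0.01 μM), 48 h continuous drug exposure. Cell growth estimated by sulforhodamine B (SRB) protein staining. GI50 taken as the drug concentration giving a 50% reduction in net protein increase relative to control cells over the incubation.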

[6] = test system: NCI-H226; test: Anticancer activity against human NCI-H226 cells after 48 hrs by sulforhodamine B assay; assay type: functional; conditions: NCI-H226, 48 h; procedure, shortened: as §1
[7] = test system: MDA-MB-231; test: Cytotoxicity against human MDA-MB-231 cells; assay type: cell-based; procedure, shortened: as §2
[8] = test system: OVCAR-8; test: Cytotoxicity against human OVCAR8 cells; assay type: cell-based; procedure, shortened: as §2
[9] = test system: PC-3; test: Anticancer activity against human PC3 cells after 48 hrs by sulforhodamine B assay; assay type: functional; conditions: PC-3, 48 h; procedure, shortened: as §1
[10] = test system: NCI-H226; test: Cytotoxicity against human NCI-H226 cells; assay type: cell-based; procedure, shortened: as §2
[11] = test system: IGROV-1; test: Cytotoxicity against human IGROV1 cells; assay type: cell-based; procedure, shortened: as §2
[12] = test system: MDA-MB-468; test: Anticancer activity against human MDA-MB-468 cells after 48 hrs by sulforhodamine B assay; assay type: functional; conditions: MDA-MB-468, 48 h; procedure, shortened: as §1
[13] = test system: A549; test: Anticancer activity against human A549 cells after 48 hrs by sulforhodamine B assay; assay type: functional; conditions: A549, 48 h; procedure, shortened: as §1
[14] = test system: MDA-MB-231; test: Anticancer activity against human MDA-MB-231 cells after 48 hrs by sulforhodamine B assay; assay type: functional; conditions: MDA-MB-231, 48 h; procedure, shortened: as §1
[15] = test system: UO-31; test: Anticancer activity against human UO31 cells after 48 hrs by sulforhodamine B assay; assay type: functional; conditions: UO-31, 48 h; procedure, shortened: as §3
[16] = test system: PC-3; test: Cytotoxicity against human PC3 cells; assay type: cell-based; procedure, shortened: as §2
[17] = test system: UACC-257; test: Cytotoxicity against human UACC257 cells; assay type: cell-based; procedure, shortened: as §4
[18] = test system: SF-539; test: Anticancer activity against human SF539 cells after 48 hrs by sulforhodamine B assay; assay type: functional; conditions: SF-539, 48 h; procedure, shortened: as §1
[19] = test system: EKVX; test: Cytotoxicity against human EKVX cells; assay type: cell-based; procedure, shortened: as §2
[20] = test system: ACHN; test: Cytotoxicity against human ACHN cells; assay type: cell-based; procedure, shortened: as §2
[21] = test system: MDA-MB-435; test: Anticancer activity against human MDA-MB-435 cells after 48 hrs by sulforhodamine B assay; assay type: functional; conditions: MDA-MB-435, 48 h; procedure, shortened: as §1
[22] = test system: NCI-H522; test: Cytotoxicity against human NCI-H522 cells; assay type: cell-based; procedure, shortened: as §2
[23] = test system: SF-295; test: Anticancer activity against human SF295 cells after 48 hrs by sulforhodamine B assay; assay type: functional; conditions: SF-295, 48 h; procedure, shortened: as §1
[24] = test system: RXF 393; test: Anticancer activity against human RXF393 cells after 48 hrs by sulforhodamine B assay; assay type: functional; conditions: RXF 393, 48 h; procedure, shortened: as §1
[25] = test system: ACHN; test: Anticancer activity against human ACHN cells after 48 hrs by sulforhodamine B assay; assay type: functional; procedure, shortened: as §1
[26] = test system: NCI-H522; test: Anticancer activity against human NCI-H522 cells after 48 hrs by sulforhodamine B assay; assay type: functional; conditions: NCI-H522, 48 h; procedure, shortened: as §1
[27] = test system: RXF 393; test: Cytotoxicity against human RXF393 cells; assay type: cell-based; procedure, shortened: as §2
[28] = test system: A549; test: Cytotoxicity against human A549 cells; assay type: cell-based; procedure, shortened: as §2
[29] = test system: KM12; test: Cytotoxicity against human KM12 cells; assay type: cell-based; procedure, shortened: as §2
[30] = test system: NCI-H322M; test: Anticancer activity against human NCI-H322M cells after 48 hrs by sulforhodamine B assay; assay type: functional; procedure, shortened: as §1
[31] = test system: MCF7; test: Cytotoxicity against human MCF7 cells; assay type: cell-based; procedure, shortened: as §2
[32] = test system: NCI-H23; test: Cytotoxicity against human NCI-H23 cells; assay type: cell-based; procedure, shortened: as §2
[33] = test system: SK-OV-3; test: Cytotoxicity against human SKOV3 cells; assay type: cell-based; procedure, shortened: as §2
[34] = test system: SNB-75; test: Cytotoxicity against human SNB75 cells; assay type: cell-based; procedure, shortened: as §4
[35] = test system: LOX IMVI; test: Cytotoxicity against human LOXIMVI cells; assay type: cell-based; procedure, shortened: as §2
[36] = test system: OVCAR-3; test: Cytotoxicity against human OVCAR3 cells; assay type: cell-based; procedure, shortened: as §2
[37] = test system: SK-MEL-5; test: Anticancer activity against human SK-MEL-5 cells after 48 hrs by sulforhodamine B assay; assay type: functional; conditions: SK-MEL-5, 48 h; procedure, shortened: as §1
[38] = test system: T47D; test: Anticancer activity against human T47D cells after 48 hrs by sulforhodamine B assay; assay type: functional; procedure, shortened: as §3
[39] = test system: U-251; test: Anticancer activity against human U251 cells after 48 hrs by sulforhodamine B assay; assay type: functional; conditions: U-251, 48 h; procedure, shortened: as §3
[40] = test system: HOP-92; test: Anticancer activity against human HOP92 cells after 48 hrs by sulforhodamine B assay; assay type: functional; conditions: HOP-92, 48 h; procedure, shortened: as §1
[41] = test system: NCI-H322M; test: Cytotoxicity against human NCI-H322M cells; assay type: cell-based; procedure, shortened: as §2
[42] = test system: CCRF-CEM; test: Cytotoxicity against human CCRF-CEM cells; assay type: cell-based; procedure, shortened: as §2
[43] = test system: OVCAR-5; test: Cytotoxicity against human OVCAR5 cells; assay type: cell-based; procedure, shortened: as §2
[44] = test system: HCT-15; test: Anticancer activity against human HCT15 cells after 48 hrs by sulforhodamine B assay; assay type: functional; conditions: HCT-15, 48 h; procedure, shortened: as §1
[45] = test system: CCRF-CEM; test: Anticancer activity against human CCRF-CEM cells after 48 hrs by sulforhodamine B assay; assay type: functional; procedure, shortened: as §1
[46] = test system: UACC-62; test: Anticancer activity against human UACC62 cells after 48 hrs by sulforhodamine B assay; assay type: functional; conditions: UACC-62, 48 h; procedure, shortened: as §3
[47] = test system: 786-0; test: Cytotoxicity against human 786-0 cells; assay type: cell-based; procedure, shortened: as §2
[48] = test system: SR; test: Anticancer activity against human SR cells after 48 hrs by sulforhodamine B assay; assay type: functional; procedure, shortened: as §3
[49] = test system: OVCAR-3; test: Anticancer activity against human OVCAR3 cells after 48 hrs by sulforhodamine B assay; assay type: functional; conditions: OVCAR-3, 48 h; procedure, shortened: as §1
[50] = test system: TK-10; test: Cytotoxicity against human TK10 cells; assay type: cell-based; procedure, shortened: as §4
[51] = test system: CAKI-1; test: Anticancer activity against human Caki1 cells after 48 hrs by sulforhodamine B assay; assay type: functional; conditions: CAKI-1, 48 h; procedure, shortened: as §1
[52] = test system: RPMI-8226; test: Cytotoxicity against human RPMI8226 cells; assay type: cell-based; procedure, shortened: as §2
[53] = test system: MOLT-4; test: Anticancer activity against human MOLT4 cells after 48 hrs by sulforhodamine B assay; assay type: functional; conditions: MOLT-4, 48 h; procedure, shortened: as §1
[54] = test system: U-251; test: Cytotoxicity against human U251 cells; assay type: cell-based; procedure, shortened: as §4

SMILES: Oc1ccc(Cc2ccc(O)c(C3CC(c4ccc(Cl)cc4)=NN3)c2)cc1C1CC(c2ccc(Cl)cc2)=NN1 (centres undefined)
- GI50 [1]: 1.75 µM
- GI50 [2]: 3.64 µM
- LC50 [3]: > 100 µM
- GI50 [4]: 5.34 µM
- LC50 [5]: > 100 µM
- GI50 [6]: 4.74 µM
- LC50 [7]: > 100 µM
- LC50 [8]: > 100 µM
- GI50 [9]: 3.32 µM
- LC50 [10]: > 100 µM
- LC50 [11]: > 100 µM
- GI50 [12]: 3.5 µM
- GI50 [13]: 2.45 µM
- GI50 [14]: 2.65 µM
- GI50 [15]: 3.04 µM
- LC50 [16]: > 100 µM
- LC50 [17]: > 100 µM
- GI50 [18]: 5.82 µM
- LC50 [19]: > 100 µM
- LC50 [20]: > 100 µM
- GI50 [21]: 3.21 µM
- LC50 [22]: 46.2 µM
- GI50 [23]: 1.47 µM
- GI50 [24]: 3.99 µM
- GI50 [25]: 3.63 µM
- GI50 [26]: 2.95 µM
- LC50 [27]: > 100 µM
- LC50 [28]: > 100 µM
- LC50 [29]: > 100 µM
- GI50 [30]: 4.17 µM
- LC50 [31]: > 100 µM
- LC50 [32]: > 100 µM
- LC50 [33]: > 100 µM
- LC50 [34]: > 100 µM
- LC50 [35]: > 100 µM
- LC50 [36]: > 100 µM
- GI50 [37]: 3.36 µM
- GI50 [38]: 3.79 µM
- GI50 [39]: 1.8 µM
- GI50 [40]: 3.39 µM
- LC50 [41]: > 100 µM
- LC50 [42]: > 100 µM
- LC50 [43]: > 100 µM
- GI50 [44]: 2.51 µM
- GI50 [45]: 1.94 µM
- GI50 [46]: 3.16 µM
- LC50 [47]: > 100 µM
- GI50 [48]: 1.83 µM
- GI50 [49]: 2.59 µM
- LC50 [50]: > 100 µM
- GI50 [51]: 2.67 µM
- LC50 [52]: > 100 µM
- GI50 [53]: 2.7 µM
- LC50 [54]: > 100 µM
